Reference: ChEMBL document CHEMBL4715714, “Design, synthesis and biological evaluation of thiosemicarbazones, hydrazinobenzothiazoles and arylhydrazones as anticancer agents with a potential to overcome multidrug resistance” (Eur J Med Chem, 2016)
Activity calls are given as the source filed them. The rule behind the calls is not given here.

Assays:
[1] = system: MES-SA/Dx5; assay: Cytotoxicity against human MES-SA/DX5 cells transfected with mCherry fluorescent protein assessed as inhibition of cell proliferation incubated for 72 hrs by fluorescent assay; type: functional, cell-based
Outline: (§1)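 MES-SA and MES-SA/Dx5 cells were made to stably express mCherry by lentiviral transduction. Cells were seeded at 5000 (96-well) or 2500 (384-well) per well, allowed to attach 24 h, then treated with compound dilutions for 72 h. Viability was read as fluorescence, excitation 585 nm, emission 610 nm.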

[2] = system: MES-SA; assay: Cytotoxicity against human MES-SA cells transfected with mCherry fluorescent protein assessed as inhibition of cell proliferation incubated for 72 hrs by fluorescent assay; type: functional, cell-based; outline: as §1
[3] = system: MES-SA/Dx5; assay: Cytotoxicity against human MES-SA/DX5 cells assessed as inhibition of cell proliferation incubated for 72 hrs by MTT assay; type: functional, cell-based; conditions: MES-SA/Dx5, 72 h
Outline: (§2)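 Cells were seeded (10000/well for A2780, 5000/well for MES-SA/Dx5 and KB-3-1/V1) and left to attach 12 h, then exposed to compound for 72 h. Medium was removed, and MTT (0.83 mg/mL) was added for 1 h at 37 °C. Cells were lysed in DMSO and absorbance read at 540 nm. Signal was corrected for unstained lysate background, normalized to untreated cells, and IC50 taken from a sigmoidal dose-response fit.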

[4] = system: MES-SA; assay: Cytotoxicity against human MES-SA cells assessed as inhibition of cell proliferation incubated for 72 hrs by MTT assay; type: functional, cell-based; outline: as §2
[5] = Cytotoxicity against human A2780adr cells assessed as inhibition of cell proliferation incubated for 72 hrs by MTT assay; type: functional, cell-based; conditions: A2780 ADR; outline: as §2
[6] = system: A2780; assay: Cytotoxicity against human A2780 cells assessed as inhibition of cell proliferation incubated for 72 hrs by MTT assay; type: functional, cell-based; conditions: A2780, 72 h; outline: as §2
[7] = system: KB 3-1; assay: Cytotoxicity against human KB-3-1 cells assessed as inhibition of cell proliferation incubated for 72 hrs by MTT assay; type: functional, cell-based; conditions: KB 3-1, 72 h; outline: as §2
[8] = system: KB-V1; assay: Cytotoxicity against human KB-V1 cells assessed as inhibition of cell proliferation incubated for 72 hrs by MTT assay; type: functional, cell-based; conditions: KB-V1, 72 h; outline: as §2
[9] = Selectivity ratio of IC50 for human MES-SA cells to IC50 for human MES-SA/DX5 cells incubated for 72 hrs by MTT assay; type: functional
Outline: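 The selectivity ratio is the IC50 in P-gp-negative parental cells divided by the IC50 in the P-gp-positive resistant partner.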

[10] = system: MES-SA/Dx5; assay: Cytotoxicity against human MES-SA/DX5 cells transfected with mCherry fluorescent protein incubated for 72 hrs in presence of efflux pump inhibitor, Tariquidar by fluorescence assay; type: functional, cell-based
Outline: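 The mCherry-expressing cells (lentiviral) were seeded at 5000 or 2500 per well, attached for 24 h, and exposed 72 h to compounds with Tariquidar coadministered. Live-cell signal was fluorescence at 585 nm excitation and 610 nm emission.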

[11] = Selectivity ratio of IC50 for human MES-SA cells transfected with mCherry to IC50 for human MES-SA/DX5 cells transfected with mCherry incubated for 72 hrs by fluorescent assay; type: functional
[12] = Homo sapiens, MES-SA/Dx5, 72 h, read-out: IC50
[13] = Homo sapiens, MES-SA/Dx5, 72 h, read-out: pIC50 (converted)
[14] = Homo sapiens, MES-SA, 72 h, read-out: IC50
[15] = Homo sapiens, MES-SA, 72 h, read-out: pIC50 (converted)

C/C(=N\NC(=S)Nc1ccccc1C)c1ccccn1
IC50 [1, 12]: 92 nM
IC50 [1, 13]: 87.1 nM
IC50 [2, 14]: 30 nM
IC50 [2, 15]: 29.5 nM

O=[N+]([O-])c1ccc(O)c(/C=N/NC(=S)Nc2cccc(C(F)(F)F)c2)c1
IC50 [1, 12]: 11900 nM
IC50 [2, 14]: 16400 nM

COc1cc(N/N=C/c2ccccn2)ncn1
IC50 ([3]; read-out: IC50): 2490 nM
IC50 ([4]; read-out: IC50): 2820 nM
IC50 ([5]; read-out: IC50): 1950 nM
IC50 ([5]; read-out: pIC50 (converted)): 1950 nM
IC50 [1, 12]: 2710 nM
IC50 [1, 13]: 2570 nM
IC50 [2, 14]: 2450 nM
IC50 [2, 15]: 2340 nM
IC50 ([6]; read-out: IC50): 1730 nM
IC50 ([6]; read-out: pIC50 (converted)): 1740 nM
IC50 ([7]; read-out: IC50): 1950 nM
IC50 ([7]; read-out: pIC50 (converted)): 1910 nM
IC50 ([8]; read-out: IC50): 2830 nM
IC50 ([8]; read-out: pIC50 (converted)): 2820 nM

C/C(=N\Nc1ccccn1)c1ccccn1
IC50 [1, 12]: 59 nM
IC50 [1, 13]: 58.9 nM
IC50 [2, 14]: 102 nM
IC50 [2, 15]: 77.6 nM

COc1ccc(O)c(/C=N/Nc2nc3ccccc3s2)c1
IC50 [1, 12]: 11600 nM
IC50 [1, 13]: 9330 nM
IC50 [2, 14]: 14900 nM
IC50 [2, 15]: 13200 nM

FC(F)(F)c1cccc(NC(=S)N/N=C/c2ccccn2)c1
IC50 [1, 12]: 720 nM
IC50 [1, 13]: 692 nM
IC50 [2, 14]: 850 nM
IC50 [2, 15]: 832 nM

Oc1ccccc1/C=N/NC(=S)Nc1cccc(C(F)(F)F)c1
IC50 [1, 12]: 4080 nM
IC50 [2, 14]: 5070 nM

CCc1ccc(/C=N/Nc2nc3ccccc3s2)nc1
Ratio IC50 [9]: 1.68
IC50 ([3]; read-out: IC50): 1850 nM
IC50 ([3]; read-out: pIC50 (converted)): 1860 nM
IC50 ([4]; read-out: IC50): 3240 nM
IC50 ([4]; read-out: pIC50 (converted)): 3160 nM
IC50 ([5]; read-out: IC50): 620 nM
IC50 ([5]; read-out: pIC50 (converted)): 589 nM
IC50 [1, 12]: 3830 nM
IC50 [1, 13]: 3550 nM
IC50 [2, 14]: 4260 nM
IC50 [2, 15]: 4270 nM
IC50 ([6]; read-out: IC50): 810 nM
IC50 ([6]; read-out: pIC50 (converted)): 813 nM
IC50 ([7]; read-out: IC50): 610 nM
IC50 ([7]; read-out: pIC50 (converted)): 933 nM
IC50 ([8]; read-out: IC50): 1140 nM
IC50 ([8]; read-out: pIC50 (converted)): 1150 nM

CCc1ccc(/C=N/NC(=S)Nc2ccc(OC)cc2)nc1
IC50 ([3]; read-out: IC50): 72 nM
IC50 ([3]; read-out: pIC50 (converted)): 63.1 nM
IC50 ([4]; read-out: IC50): 420 nM
IC50 ([4]; read-out: pIC50 (converted)): 417 nM
IC50 [1, 12]: 56 nM
IC50 [2, 14]: 96 nM

C/C(=N\NC(=S)Nc1cccc(C(F)(F)F)c1)c1ccccn1
IC50 [1, 12]: 11700 nM
IC50 [1, 13]: 11700 nM
IC50 [2, 14]: 9590 nM
IC50 [2, 15]: 9550 nM

COc1ccccc1/C=N/Nc1nc2ccccc2s1
pIC50 [1]: inactive
IC50 ([1]; mes-sa/dx5): Not Active
pIC50 [2]: inactive
IC50 ([2]; mes-sa): Not Active

Oc1ccccc1/C=N/NC(=S)Nc1ccccc1
IC50 [1, 12]: 6450 nM
IC50 [1, 13]: 4790 nM
IC50 [2, 14]: 14000 nM
IC50 [2, 15]: 11500 nM
Activity [10]: Active
Ratio IC50 [11]: 2.23

COc1ccc(NC(=S)N/N=C/c2ccccc2O)cc1
IC50 ([3]; read-out: IC50): 3500 nM
IC50 ([3]; read-out: pIC50 (converted)): 3470 nM
IC50 ([4]; read-out: IC50): 3910 nM
IC50 ([4]; read-out: pIC50 (converted)): 3800 nM
IC50 ([5]; read-out: IC50): 6950 nM
IC50 ([5]; read-out: pIC50 (converted)): 6920 nM
IC50 [1, 12]: 1850 nM
IC50 [2, 14]: 2670 nM
IC50 ([6]; read-out: IC50): 5470 nM
IC50 ([6]; read-out: pIC50 (converted)): 5370 nM
IC50 ([7]; read-out: IC50): 5020 nM
IC50 ([7]; read-out: pIC50 (converted)): 5010 nM
IC50 ([8]; read-out: IC50): 4870 nM
IC50 ([8]; read-out: pIC50 (converted)): 5010 nM

C/C(=N\Nc1nc2ccccc2s1)c1ccccc1N
Ratio IC50 [9]: 1.64
IC50 ([3]; read-out: IC50): 28000 nM
IC50 ([3]; read-out: pIC50 (converted)): 27500 nM
IC50 ([4]; read-out: IC50): 45600 nM
IC50 ([4]; read-out: pIC50 (converted)): 44700 nM
IC50 [1, 12]: 19000 nM
IC50 [2, 14]: 46200 nM
Ratio IC50 [11]: 2.41

C(=N\Nc1nc2ccccc2s1)/c1ccccn1
Ratio IC50 [9]: 1.41
IC50 ([3]; read-out: IC50): 1020 nM
IC50 ([3]; read-out: pIC50 (converted)): 1000 nM
IC50 ([4]; read-out: IC50): 1420 nM
IC50 ([4]; read-out: pIC50 (converted)): 1410 nM
IC50 ([5]; read-out: IC50): 450 nM
IC50 ([5]; read-out: pIC50 (converted)): 447 nM
IC50 [1, 12]: 3360 nM
IC50 [1, 13]: 3090 nM
IC50 [2, 14]: 2700 nM
IC50 [2, 15]: 2690 nM
IC50 ([6]; read-out: IC50): 590 nM
IC50 ([6]; read-out: pIC50 (converted)): 575 nM
IC50 ([7]; read-out: IC50): 650 nM
IC50 ([7]; read-out: pIC50 (converted)): 646 nM
IC50 ([8]; read-out: IC50): 840 nM
IC50 ([8]; read-out: pIC50 (converted)): 813 nM

C/C(=N\NC(=S)Nc1cccc(C)c1)c1ccccn1
IC50 [1, 12]: 63 nM
IC50 [1, 13]: 61.7 nM
IC50 [2, 14]: 32 nM
IC50 [2, 15]: 31.6 nM

COc1ccc(O)c(/C(C)=N/Nc2nc3ccccc3s2)c1
IC50 [1, 12]: 15400 nM
IC50 [1, 13]: 14100 nM
IC50 [2, 14]: 50700 nM
IC50 [2, 15]: 50100 nM
Activity [10]: Active
Ratio IC50 [11]: 4.71

Cc1cc(/C=N/Nc2ccccn2)nc2ccccc12
IC50 [1, 12]: 400 nM
IC50 [1, 13]: 398 nM
IC50 [2, 14]: 560 nM
IC50 [2, 15]: 537 nM
